Active and inactive are the calls of the source. How the calls were made is not given here.
How the values were obtained:
A673 = assay: Cytotoxicity against human A673 cells assessed as reduction in cell viability after 48 hrs by CellTiter-Glo assay; type: functional, cell-based; conditions: A673, 48 h
[1] = biological target: T1, L-lactate dehydrogenase A chain (Homo sapiens, UniProt P00338); assay: Inhibition of recombinant human LDHA using sodium pyruvate as substrate preincubated for 5 mins followed by diaphorase/resazurin addition and measured after 20 mins by fluorescence based assay
Sus scrofa = species: Sus scrofa; assay: Inhibition of porcine heart MDH using malic acid as substrate preincubated for 10 mins followed by substrate addition and measured after 5 mins by resazurin based fluorescence based assay; conditions: time 15.0 min
MIA PaCa-2 = assay: Cytotoxicity against human MIA PaCa-2 cells assessed as reduction in cell viability after 48 hrs by CellTiter-Glo assay; type: functional, cell-based; conditions: MIA PaCa-2, 48 h
[2] = biological target: T1, L-lactate dehydrogenase A chain; assay: Inhibition of LDHA in human MIA PaCa-2 cells assessed as decrease in lactate production incubated for 2 hrs by lactate oxidase-coupled fluorescence based assay; type: cell-based
[3] = biological target: T1, L-lactate dehydrogenase A chain; assay: Inhibition of LDHA in human A673 cells assessed as decrease in lactate production incubated for 2 hrs by lactate oxidase-coupled fluorescence based assay; type: cell-based
[4] = biological target: T1, L-lactate dehydrogenase A chain; assay: Inhibition of GS[HiBiT]GS-tagged LDHA (unknown origin) expressed in HEK-293T cells measured after 1 hr by […]; type: cell-based
Outline: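 HEK293T cells were transiently transfected for 24 h with CMV-driven LDHA carrying a C-terminal GS[HiBiT]GS tag, then reseeded at 2500 cells/well in DPBS with Ca/Mg and 1 g/L glucose. […] Cells were lysed with NP40, and 11S (100 nM final) plus furimazine was added.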

[5] = biological target: L-lactate dehydrogenase B chain (Homo sapiens) (UniProt P07195); assay: Inhibition of recombinant human LDHB using sodium pyruvate as substrate preincubated for 5 mins followed by diaphorase/resazurin addition and measured after 20 mins by fluorescence based assay
L-lactate dehydrogenase B chain (Homo sapiens), sequence (P07195 2-334 limits assumed): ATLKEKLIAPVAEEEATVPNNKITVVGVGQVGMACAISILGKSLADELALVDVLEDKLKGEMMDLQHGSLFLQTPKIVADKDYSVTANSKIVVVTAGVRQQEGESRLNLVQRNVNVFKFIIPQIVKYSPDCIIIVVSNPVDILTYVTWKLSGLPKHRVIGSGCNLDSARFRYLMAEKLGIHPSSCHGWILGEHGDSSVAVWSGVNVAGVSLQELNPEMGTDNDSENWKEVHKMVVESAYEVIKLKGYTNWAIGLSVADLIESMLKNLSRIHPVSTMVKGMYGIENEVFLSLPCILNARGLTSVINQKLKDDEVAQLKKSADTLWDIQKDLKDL

[6] = Oral bioavailability in CD-1 mouse at 50 mg/kg and measured up to 24 hrs by LC/MS-MS analysis; type: ADME, organism-based; conditions: in vivo
Outline: (§1)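 Male CD1 mice, about 6–8 weeks old and 20–30 g, were dosed PO at 40 or 50 mg/kg in 0.1 M NaOH in PBS, pH 7–8.5, prepared the same day. Three mice per cohort. Dorsal metatarsal vein blood was collected into heparin at 15, 30 min and 1, 2, 4, 8, 12, 24 h. Plasma was spun at 4 °C, frozen at –75 °C and quantified by LC–MS/MS.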

[7] = Cmax in CD-1 mouse at 50 mg/kg, po and measured up to 24 hrs by LC/MS-MS analysis; type: ADME, organism-based; set-up: route oral, dose 50 mg/kg, time <=24; conditions: in vivo; outline: as §1
[8] = Terminal half life in CD-1 mouse at 50 mg/kg, po and measured up to 24 hrs by LC/MS-MS analysis; type: ADME, organism-based; conditions: in vivo
Outline: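 Male CD1 mice, about 6–8 weeks old and 20–30 g, were dosed PO at 40 or 50 mg/kg in 0.1 M NaOH in PBS, pH 7–8.5, prepared the same day. Three mice per cohort. Plasma was spun at 4 °C, frozen at –75 °C and quantified by LC–MS/MS.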

[9] = Terminal half life in CD-1 mouse at 10 mg/kg, iv and measured up to 24 hrs by LC/MS-MS analysis; type: ADME, organism-based; conditions: in vivo
Outline: (§2)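 Male CD1 mice, about 6–8 weeks old and 20–30 g, received 10 mg/kg IV in 0.1 M NaOH in PBS adjusted to pH 7–8.5, made fresh on the day of dosing. Three mice per cohort. Blood was taken from the dorsal metatarsal vein at 5, 15, 30 min and 1, 2, 4, 8, 12, 24 h into heparin tubes. Plasma was spun at 4 °C, stored at –75 °C and analysed by LC–MS/MS. For IV dosing Cmax = C0.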

[10] = Cmax in CD-1 mouse at 10 mg/kg, iv and measured up to 24 hrs by LC/MS-MS analysis; type: ADME, organism-based; set-up: route intravenous, dose 10 mg/kg, time <=24; conditions: in vivo; outline: as §2
[11] = Volume of distribution at steady state in CD-1 mouse at 10 mg/kg, iv and measured up to 24 hrs by LC/MS-MS analysis; type: ADME, organism-based; conditions: in vivo; outline: as §2
[12] = AUClast in CD-1 mouse at 50 mg/kg, po and measured up to 24 hrs by LC/MS-MS analysis; type: ADME, organism-based; set-up: route oral, dose 50 mg/kg, time <=24; conditions: in vivo; outline: as §1
[13] = AUClast in CD-1 mouse at 10 mg/kg, iv and measured up to 24 hrs by LC/MS-MS analysis; type: ADME, organism-based; set-up: route intravenous, dose 10 mg/kg, time <=24; conditions: in vivo; outline: as §2

**Q.** With `Cc1ncc(C#Cc2cccc(-c3nn(-c4nc(C(=O)O)cs4)c(CC4CC4)c3Cc3ccc(S(N)(=O)=O)c(F)c3)c2)s1` as the compound, how does the IC50 (A673) read?
**A.** Its IC50 is 532 nM.

**Q.** And the IC50 [1]?
**A.** Its IC50 is 43 nM.

**Q.** What about the inhibition (Sus scrofa) of the same compound?
**A.** Its inhibition is “inactive”.

**Q.** And the IC50 (MIA PaCa-2)?
**A.** Its IC50 is 641 nM.

**Q.** What about the IC50 [2] of the same compound?
**A.** Its IC50 is 720 nM.

**Q.** And the IC50 [3]?
**A.** Its IC50 is 713 nM.

**Q.** And the IC50 [4]?
**A.** The IC50 was 38 nM.

**Q.** What about the inhibition [5] of the same compound?
**A.** The inhibition was “Active”.

**Q.** Which IC50 [1] does the source give for `Cc1ccc(C#Cc2cc(-c3nn(-c4nc(C(=O)O)cs4)c(CC4CC4)c3Cc3ccc(S(N)(=O)=O)c(F)c3)ccc2F)o1` here?
**A.** The IC50 was 47 nM.

**Q.** And the F [6]?
**A.** The F was 106%.

**Q.** What about the Cmax [7] of the same compound?
**A.** Its Cmax is 1260 ng/mL.

**Q.** And the “beta t1/2” value [8]?
**A.** Its value is 10.7 h.

**Q.** And the inhibition (Sus scrofa)?
**A.** The inhibition was “inactive”.

**Q.** And the “beta t1/2” value [9]?
**A.** Its value is 5.1 h.

**Q.** What about the Cmax [10] of the same compound?
**A.** Its Cmax is 4770 ng/mL.

**Q.** And the IC50 [2]?
**A.** Its IC50 is 547 nM.

**Q.** What about the IC50 [3] of the same compound?
**A.** The IC50 was 544 nM.

**Q.** What about the Vdss [11] of the same compound?
**A.** Its Vdss is 10.3 L/kg.

**Q.** And the AUClast [12]?
**A.** The AUClast was 13520 ng·h/mL.

**Q.** What about the IC50 [4] of the same compound?
**A.** Its IC50 is 79 nM.

**Q.** And the AUClast [13]?
**A.** Its AUClast is 2320 ng·h/mL.

**Q.** And the inhibition [5]?
**A.** Its inhibition is “Active”.

**Q.** Which results are given for `Cc1ccc(C#Cc2cccc(-c3nn(-c4nc(C(=O)O)cs4)c(CCC4CC4)c3Cc3ccc(S(N)(=O)=O)c(F)c3)c2)o1`?
**A.** IC50 (A673): 137 nM; IC50 [1]: 52 nM; inhibition (Sus scrofa): inactive; IC50 (MIA PaCa-2): 137 nM; IC50 [2]: 417 nM; IC50 [3]: 547 nM; IC50 [4]: 95 nM; inhibition [5]: Active

**Q.** For `CC(F)C#Cc1cc(-c2nn(-c3nc(C(=O)O)cs3)c(CC3CC3)c2Cc2ccc(S(N)(=O)=O)c(F)c2)ccc1F` (stereo unspecified), which IC50 (A673) is on record?
**A.** The IC50 was 1130 nM.

**Q.** What about the IC50 [1] of the same compound?
**A.** Its IC50 is 14 nM.

**Q.** And the inhibition (Sus scrofa)?
**A.** Its inhibition is “inactive”.

**Q.** And the IC50 (MIA PaCa-2)?
**A.** Its IC50 is 1020 nM.

**Q.** And the IC50 [2]?
**A.** The IC50 was 822 nM.

**Q.** What about the IC50 [3] of the same compound?
**A.** The IC50 was 800 nM.

**Q.** And the IC50 [4]?
**A.** Its IC50 is 127 nM.

**Q.** What about the inhibition [5] of the same compound?
**A.** The inhibition was “Active”.

**Q.** For `CC(C)C#Cc1cc(-c2nn(-c3nc(C(=O)O)cs3)c(CC3CC3)c2Cc2ccc(S(N)(=O)=O)c(F)c2)ccc1F`, which IC50 (A673) is on record?
**A.** Its IC50 is 1010 nM.

**Q.** What about the IC50 [1] of the same compound?
**A.** The IC50 was 21 nM.

**Q.** And the inhibition (Sus scrofa)?
**A.** The inhibition was “inactive”.

**Q.** And the IC50 (MIA PaCa-2)?
**A.** Its IC50 is 756 nM.

**Q.** What about the IC50 [2] of the same compound?
**A.** The IC50 was 487 nM.

**Q.** And the IC50 [3]?
**A.** The IC50 was 284 nM.

**Q.** What about the IC50 [4] of the same compound?
**A.** Its IC50 is 2050 nM.

**Q.** And the inhibition [5]?
**A.** The inhibition was “Active”.

**Q.** Which IC50 (A673) does the source give for `CC(C)c1ccc(C#Cc2cccc(-c3nn(-c4nc(C(=O)O)cs4)c(CC4CC4)c3Cc3ccc(S(N)(=O)=O)c(F)c3)c2)s1` here?
**A.** The IC50 was 528 nM.

**Q.** What about the IC50 [1] of the same compound?
**A.** The IC50 was 385 nM.

**Q.** What about the inhibition (Sus scrofa) of the same compound?
**A.** Its inhibition is “inactive”.

**Q.** And the IC50 (MIA PaCa-2)?
**A.** Its IC50 is 590 nM.

**Q.** What about the IC50 [2] of the same compound?
**A.** The IC50 was 203 nM.

**Q.** And the IC50 [3]?
**A.** The IC50 was 296 nM.

**Q.** What about the IC50 [4] of the same compound?
**A.** The IC50 was 179 nM.

**Q.** And the inhibition [5]?
**A.** The inhibition was “Active”.

**Q.** Which IC50 (A673) does the source give for `CC(C)CC#Cc1cc(-c2nn(-c3nc(C(=O)O)cs3)c(CC3CC3)c2Cc2ccc(S(N)(=O)=O)c(F)c2)ccc1F` here?
**A.** Its IC50 is 935 nM.

**Q.** And the IC50 [1]?
**A.** The IC50 was 54 nM.

**Q.** And the inhibition (Sus scrofa)?
**A.** Its inhibition is “inactive”.

**Q.** And the IC50 (MIA PaCa-2)?
**A.** The IC50 was 909 nM.

**Q.** And the IC50 [2]?
**A.** Its IC50 is 487 nM.

**Q.** And the IC50 [3]?
**A.** The IC50 was 284 nM.

**Q.** What about the IC50 [4] of the same compound?
**A.** Its IC50 is 89 nM.

**Q.** What about the inhibition [5] of the same compound?
**A.** The inhibition was “Active”.

**Q.** With `NS(=O)(=O)c1ccc(Cc2c(-c3cccc(-c4ccccc4)c3)nn(-c3nc(C(=O)O)cs3)c2CC2CC2)cc1` as the compound, how does the “beta t1/2” value [9] read?
**A.** Its value is 0.85 h.

**Q.** With `NS(=O)(=O)c1ccc(Cc2c(-c3ccc(F)c(C#CC(F)(F)F)c3)nn(-c3nc(C(=O)O)cs3)c2CC2CC2)cc1F` as the compound, how does the IC50 (A673) read?
**A.** The IC50 was > 30000 nM.

**Q.** And the IC50 [1]?
**A.** The IC50 was 450 nM.

**Q.** And the inhibition (Sus scrofa)?
**A.** Its inhibition is “inactive”.

**Q.** What about the IC50 (MIA PaCa-2) of the same compound?
**A.** Its IC50 is > 30000 nM.

**Q.** And the IC50 [2]?
**A.** The IC50 was > 30000 nM.

**Q.** What about the IC50 [3] of the same compound?
**A.** Its IC50 is > 30000 nM.

**Q.** What about the IC50 [4] of the same compound?
**A.** Its IC50 is 14000 nM.

**Q.** What about the inhibition [5] of the same compound?
**A.** The inhibition was “Active”.

— ChEMBL document CHEMBL4665801, “Pyrazole-Based Lactate Dehydrogenase Inhibitors with Optimized Cell Activity and Pharmacokinetic Properties” (J Med Chem, 2020)
